Assay outcomes: PubChem, several laboratories
This is a sample that favours compounds with a hit; in the whole collection about 4.1% have one here.
STAT1 activator – STAT1 signaling activation. NIH 3T3 STAT1-luciferase reporter, IFN-gamma, luminescence; 100% = IFN-gamma alone, no compound. activation (% of control), % at 5.5 µM. 200,000 tested, 2.6% active. AID 932;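 active = activation above the screen-wide mean activation plus 3 SD, cut at about 130% in these data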;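 also: raw ratio to IFN-gamma control signal so 100% means no change and 0% no light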
NF-kB expr up – raises NF-kB expression in human neuronal cells; NF-kB reporter expression; hits give high values; fold change at 12.5 µM; 190,000 tested, 1.6% active; AID 1239; in the data active = fold change above about 3.3
APP 5'UTR act – activates APP 5'UTR luciferase reporter. SH-SY5Y APP 5'UTR luciferase reporter, luminescence; zero percent = DMSO vehicle wells. activation, % at 2 µM. 190,000 tested, 1% active. AID 1276;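 active = activation above a set limit, based on mean plus 3 SD of controls, cut at about 140% in these data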
FLuc stim CS – affects firefly luciferase, flagging false hits in luciferase stimulation screens; P08659; ATPlite luciferase biochemical, luminescence, 10 min; 0 = ATP-free wells, 1 = DMSO control; activation factor at 10 µM; 200,000 tested, under 10 active; AID 1027;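 active = luciferase activation factor, scaled between plate controls, of at least 2 with compound at 10 µM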
Target sequence (P08659 whole entry, looked up): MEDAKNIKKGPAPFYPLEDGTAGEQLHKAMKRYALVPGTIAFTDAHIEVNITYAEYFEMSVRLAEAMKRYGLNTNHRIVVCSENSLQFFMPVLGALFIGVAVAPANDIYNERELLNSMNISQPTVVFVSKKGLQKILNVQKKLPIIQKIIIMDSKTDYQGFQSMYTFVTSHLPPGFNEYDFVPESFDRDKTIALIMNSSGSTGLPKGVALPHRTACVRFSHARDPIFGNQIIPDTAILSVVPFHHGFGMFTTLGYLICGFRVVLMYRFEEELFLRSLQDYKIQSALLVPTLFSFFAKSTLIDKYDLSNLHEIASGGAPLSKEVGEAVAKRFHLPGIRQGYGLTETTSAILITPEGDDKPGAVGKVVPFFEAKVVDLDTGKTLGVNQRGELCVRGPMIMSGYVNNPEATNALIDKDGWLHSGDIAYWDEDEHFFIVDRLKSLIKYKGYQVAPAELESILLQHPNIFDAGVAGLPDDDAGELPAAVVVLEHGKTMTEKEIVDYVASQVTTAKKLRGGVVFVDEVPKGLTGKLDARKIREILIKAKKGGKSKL
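test system = cell-free luciferase reagent | medium = PBS as buffer for the ATP substrate | dosing = test compounds dosed from 2 mM stocks in 100% DMSO | incubation = 10 min at ambient temperature | detection = luminescence measurement of luciferase light output | benchmarks = low control with PBS replacing ATP, high control enzyme plus ATP without compound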
FLuc inhib CS – inhibits firefly luciferase, flagging false hits in luciferase inhibition screens | P08659 | ATPLite firefly luciferase biochemical luminescence, 10 min | inhibition, % at 10 µM | 200,000 tested, 1.5% active;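 active = inhibition above about 50% when tested at 10 µM, limit read from the data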
Active calls of the source: *; . = no result shown.

SMILES	STAT1 activator	NF-kB expr up	APP 5'UTR act	FLuc stim CS	FLuc inhib CS
N#Cc1ccsc1NC(=O)COC(=O)c1cc2ccccc2cc1O	100.6	1.74	54.6	1	-3.1
CC(=O)c1c(O)c2ccccc2n(C)c1=O	98.2	1.26	12.0	1	-4.8
COC(=O)C1CSC(c2ccc(Cl)cc2)N1C(=O)c1ccccc1 (stereo not drawn)	91.9	1.21	-2.5	1	-2.3
O=c1[nH][nH]cc1C=Nc1ccccc1Cl	102.9	1.12	-3.0	0.9	13.6
O=C(Nc1ccccc1)OCCOc1ccccc1	132.5*	4.48*	87.5	1	-0.1
CCN(CC)c1ccc2cc(C(=O)Nc3cccnc3N3CCOCC3)c(=O)oc2c1	.	.	.	1.1	-7.0
COc1cc(OC)c(C2N(c3ccc(Cl)cc3)C(=O)C3CCCN32)cc1OC (stereo not drawn)	100.8	1.09	-17.7	1.1	-6.2
Nc1nc2ccccc2n1C(=O)c1cccs1	112.6	4.68*	79.7	0.3	69.4*
Cc1ccc(-n2nc3cc(C)c(N)cc3n2)cc1	106.9	3.9*	120.4	0.2	81.4*
COCCN(C(=O)CSc1nc2ccccc2c(=O)n1CCOC)c1c(N)n(Cc2ccccc2)c(=O)[nH]c1=O	98.9	1.09	19.9	1	-2.2
Cc1ccc(S(=O)(=O)NCC(=O)NCC(=O)OCC(=O)N2CC(=O)Nc3ccccc32)cc1C	93.8	0.93	-19.0	1.1	-6.5
O=c1[nH][nH]cc1C=Nc1ccc(Cl)cc1Cl	94.4	1.17	-63.9	0.9	11.2
Cc1ccccc1OCCCn1c(=O)sc2ccccc21	130.6*	2.25	70.0	0.8	17.0
Cc1ccc(/C=N\NC(=O)c2csnn2)cc1	134.0*	2.27	23.2	0.3	65.5*
CCOc1cc(C(=O)NC2=NCCS2)cc(OCC)c1OCC	94.2	1.22	11.2	1.1	-5.4
CCCCCC(=O)N/N=C/c1ccc(N(C)C)cc1	134.0*	1.9	16.8	0.9	7.4
c1ccc(Cc2ccc(OCCn3cncn3)cc2)cc1	104.8	0.85	1.4	1.1	-8.2
CCCC1=C(C(=O)OCC)C(c2c(C)nn(-c3ccccc3)c2Cl)C(C#N)=C(N)O1 (stereo not drawn)	92.1	0.72	-16.5	1	-0.8
Cc1ccc(Nc2ncccc2C(=O)O)cc1C	115.2	1.63	7.0	0.9	8.6
S=C(c1ccc(-c2ccc(Cl)cc2Cl)o1)N1CCCCC1	143.9*	3.85*	45.8	0.7	32.6
COc1ccc(/C=N/NC(=O)CNC(=O)COc2ccccc2)cc1	95.6	1.26	-25.9	1	0.2
Cc1ccc(/C=C/C(=O)CCC(=O)O)cc1	107.5	1.39	3.3	1	-1.5
Cc1ccc(NC(=O)N/C=C/c2ccc(Cl)cc2)cc1	128.0	1.26	-7.5	1	4.5
COc1ccc(C(=O)c2c[nH]c3ccccc23)cc1	133.7*	3.52*	96.4	0.4	63.5*
O=C(c1ccc(-c2nc3ccccc3s2)s1)N1CCOCC1	28.2	1.08	65.1	0	96.0*
SMILES	STAT1 activator	NF-kB expr up	APP 5'UTR act	FLuc stim CS	FLuc inhib CS
NC(=O)c1ccccc1NC(=O)/C=C/c1ccc(Cl)cc1	143.9*	3.02	159.7*	0.2	80.5*
Cc1ccc(OC(=O)c2cccc(S(=O)(=O)N(C)C)c2)c(-n2nc3ccccc3n2)c1	111.5	2.84	31.6	1	-2.2
CCC(OC(=O)c1nsc(Cl)c1Cl)C(=O)NC(C)(C)CC (stereo not drawn)	101.9	0.99	8.7	1	-3.7
O=C(NCC1OCCCN1S(=O)(=O)c1cc(F)ccc1F)C(=O)NC1CCCCCC1 (stereo not drawn)	138.1*	1.05	5.1	1.1	-6.2
COc1cc(OC)cc(C(=O)NCC(=O)OCc2nc3ccccc3s2)c1	145.4*	1.84	139.5*	0.8	21.3
CCn1c(C)cc(C=C2C(=O)c3ccccc3C2=O)c1C	121.5	3.42*	155.6*	0.2	78.6*
C=C1N(c2cccc(Cl)c2)C(=O)OC1(C)C	95.8	1.18	-5.8	1	0.2
CCCc1cc(=O)n2c([nH]c3ccccc32)c1C#N	93.6	1.25	-5.7	0.3	65.7*
O=C(Nc1nc2cc3c(cc2s1)OCCO3)c1cccc(N2C(=O)CCC2=O)c1	110.5	1.28	5.6	0.2	80.6*
CC(C)(C)c1ccc(S(=O)(=O)Nc2cccc(C3OCCCO3)c2)cc1	91.1	0.83	9.8	1.1	-6.1
O=C(c1cccs1)N1CCc2ccccc21	139.3*	1.8	52.4	0.8	24.5
Cc1cccc2sc(NNC(=O)c3cc(=O)c4ccccc4o3)nc12	98.5	1.27	10.5	0.6	44.4
COc1ccc(NC(=O)c2cccc(OS(=O)(=O)N(C)C)c2)cc1	109.7	4.75*	156.6*	0.5	53.6*
C/C(=N\N1C(=O)c2ccccc2NC1c1ccco1)c1ccccc1O (stereo not drawn)	116.7	6.6*	55.8	1	1.8
COc1ccc(-n2nc3cc(C)c(N)c(Br)c3n2)cc1	167.8*	6.26*	185.2*	0.6	41.4
CCC(C(=O)OCC(=O)Nc1ccc(SC(F)F)cc1)c1ccccc1 (stereo not drawn)	98.2	1.4	-6.2	1	-0.1
N#C/C(=C\c1ccc(C(=O)O)cc1)c1ccccn1	94.6	0.93	-0.3	1.1	-7.8
Cc1ccccc1/C=C\c1nc2ccccc2c(=O)[nH]1	121.1	4.38*	163.7*	0.4	55.6*
Cc1ccc(-c2nnc(-c3ccc4c(c3)OCO4)o2)cc1	129.9*	1.11	129.6	0.5	52.5*
CN(C)c1ccc(/C=N/NC(=O)c2sccc2-n2cccc2)cc1	129.6*	1.23	10.2	0.9	10.4
COc1ccc2nc3ccccc3nc2c1	143.7*	2.11	45.0	0.8	20.3
Cc1nc(C(C)NC(=O)CCc2nnc(CCCc3ccccc3)o2)c(C)s1 (stereo not drawn)	148.8*	3.23	37.9	1	-3.7
Cc1ccc(OCc2nc(-c3ccccn3)no2)c(Br)c1	56.0	4.39*	149.7*	0.2	79.1*
CCOC(=O)c1sc2nc(C)cc(-c3ccccc3)c2c1N	93.6	1.11	-6.2	1	-2.9
Cc1cccc(C)c1NC(=O)Cn1cnc2c(=O)n(C)c(=O)n(C)c21	91.6	0.89	-4.2	1.1	-10.3
SMILES	STAT1 activator	NF-kB expr up	APP 5'UTR act	FLuc stim CS	FLuc inhib CS
O=C(Nc1nnc(-c2ccco2)s1)C1CCCCC1	144.3*	1.54	108.0	1	3.5
O=C(NCCc1ccccc1)Nc1ccc(Cl)cc1	146.8*	2.75	.	1.1	-5.4
O=C(Cn1nnc2ccccc21)NCc1ccccc1	144.1*	2.36	59.1	1	0.0
COc1ccc(S(=O)(=O)N(C)C)cc1NC(=O)COC(=O)c1nn(C)c(=O)c2ccccc12	92.4	0.97	-9.5	1	1.0
COc1ccc(C(=O)CSc2nc3nc(C)cc(C)c3c(=O)[nH]2)cc1OC	98.5	.	3.9	.	.
O=C(NCC1CCCO1)C(=O)c1c[nH]c2ccccc12 (stereo not drawn)	115.6	1.37	24.4	0.9	10.0
